The values that follow come from article PMC6810698 (European journal of nuclear medicine and molecular imaging, 2019).

In data set [1] the target is T1, SV2A (Macaca mulatta, UniProt H9EQH8). Format: in vivo, rhesus monkeys (Macaca mulatta). The settings on record: for Regional distribution volume (VT): 1TC model; for Regional non-displaceable binding potential (BPND): baseline scans (n = 4), reference region centrum semiovale. In short, it runs like this: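 Fasted rhesus monkeys were immobilised with ketamine (10 mg/kg im) and maintained on isoflurane (1.5–2.5% in oxygen). Radiotracer was infused iv over 3 min after a transmission scan, and dynamic list-mode data were collected for 120 min. MR-defined ROIs gave time–activity curves. VT came from a 1TC model with metabolite-corrected arterial plasma input, and BPND from VT with centrum semiovale as reference.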
T1 sequence (H9EQH8 1-742): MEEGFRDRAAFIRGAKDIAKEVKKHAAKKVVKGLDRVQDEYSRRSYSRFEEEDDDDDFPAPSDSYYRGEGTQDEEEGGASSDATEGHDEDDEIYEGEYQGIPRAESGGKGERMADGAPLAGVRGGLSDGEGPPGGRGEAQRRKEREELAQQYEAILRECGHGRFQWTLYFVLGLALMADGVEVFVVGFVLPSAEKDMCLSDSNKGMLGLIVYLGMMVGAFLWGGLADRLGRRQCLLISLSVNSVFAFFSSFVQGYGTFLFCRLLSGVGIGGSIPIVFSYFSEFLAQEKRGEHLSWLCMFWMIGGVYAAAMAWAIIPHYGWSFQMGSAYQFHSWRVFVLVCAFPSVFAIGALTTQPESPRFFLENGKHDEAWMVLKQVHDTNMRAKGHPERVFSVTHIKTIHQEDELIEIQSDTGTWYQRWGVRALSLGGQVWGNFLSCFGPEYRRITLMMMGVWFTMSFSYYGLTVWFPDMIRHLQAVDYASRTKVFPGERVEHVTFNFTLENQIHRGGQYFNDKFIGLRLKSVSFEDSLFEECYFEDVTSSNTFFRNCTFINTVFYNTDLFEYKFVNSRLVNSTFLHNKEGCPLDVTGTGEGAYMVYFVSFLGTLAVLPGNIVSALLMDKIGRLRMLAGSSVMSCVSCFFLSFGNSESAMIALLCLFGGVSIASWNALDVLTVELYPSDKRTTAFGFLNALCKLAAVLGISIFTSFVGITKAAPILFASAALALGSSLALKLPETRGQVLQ

The target in another data set is human SV2A protein. The settings on record: cited from earlier work.
Data set [2] concerns the target T1, SV2A. Put plainly: SV2A occupancy from occupancy plot. The data set is classed as in vivo, rhesus monkeys (Macaca mulatta). The settings on record: 0.15 mg/kg UCB-J, 10 min before 5-[^18F]UCB-J injection. The method in brief:
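Baseline and blocking PET scans were run with iv radiotracer and arterial input. Regional VT came from 1TC kinetic modelling. Occupancy was derived from an occupancy plot of baseline regional VT against the baseline-minus-blocking VT difference.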

In data set [3] the target is T1, SV2A. As to conditions: same dose of UCB-J (0.15 mg/kg), measured with [^11C]UCB-J; cited from earlier work.
Data set [4] can be described thus: Plasma metabolite analysis. As to conditions: 30 min after injection; rhesus monkey arterial plasma; n = 4. The data set is classed as in vivo, rhesus monkeys (Macaca mulatta).
Data set [5] is described as follows: Radiotracer free fraction. The data set is classed as in vitro ADME, rhesus monkeys (Macaca mulatta). As to conditions: ultrafiltration; rhesus monkey plasma; n = 4. In short, it runs like this:
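Plasma ultrafiltration was used. fP was taken as filtrate radioactivity concentration divided by total plasma activity, measured in triplicate per scan.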

The mark [6] stands for this setting: baseline scan, centrum semiovale.
Where [7] appears, read: baseline scan, cingulate cortex.
Where [8] appears, read: baseline scan, nucleus accumbens.
Setting [9] is: baseline scan, occipital cortex.

Read-outs that look alike come from different tables or passages of the source.

On to `Cc1cnccc1CN1C[C@H](c2cc(F)c(F)c([18F])c2)CC1=O` [(S)-5-[^18F]3, 4-(3,4-Difluoro-5-(fluoro-^18F)phenyl)-1-((3-methylpyridin-4-yl)methyl)pyrrolidin-2-one], for which the “specific binding in brain” value at SV2A [1] (baseline scan, n = 1) is “lack of specific binding”. The “Regional distribution volume (VT)” value on SV2A [1] (baseline scan, amygdala) was 5.0 mL/cm^−3; on SV2A [1] (baseline scan, brainstem) it was 5.7 mL/cm^−3; at SV2A [1] (baseline scan, caudate), 6.6 mL/cm^−3; on SV2A [1] (setting [6]), 6.9 mL/cm^−3; on SV2A [1] (baseline scan, cerebellum) it was 5.7 mL/cm^−3; at SV2A [1] (setting [7]), 7.2 mL/cm^−3. Besides, the “Regional distribution volume (VT)” value at SV2A [1] (baseline scan, frontal cortex) was 7.2 mL/cm^−3; at SV2A [1] (baseline scan, globus pallidus), 6.3 mL/cm^−3; on SV2A [1] (baseline scan, hippocampus), 5.7 mL/cm^−3; at SV2A [1] (baseline scan, insula) it was 6.8 mL/cm^−3; at SV2A [1] (setting [8]), 6.3 mL/cm^−3; at SV2A [1] (setting [9]), 6.6 mL/cm^−3. Moreover, the “Regional distribution volume (VT)” value at SV2A [1] (baseline scan, pons) is 6.1 mL/cm^−3; on SV2A [1] (baseline scan, putamen), 6.6 mL/cm^−3; at SV2A [1] (baseline scan, temporal cortex), 6.5 mL/cm^−3; at SV2A [1] (baseline scan, thalamus) it was 6.3 mL/cm^−3.
Take `Cc1cnccc1CN1C[C@H](c2cc(F)c(F)c(F)c2)CC1=O` [(S)-enantiomer]: the “pIC50, binding affinity to human SV2A protein” value on human SV2A protein is listed as 7.1.
For the compound `Cc1cnccc1CN1C[C@@H](c2cc(F)c(F)c(F)c2)CC1=O` [UCB-J], the “SV2A occupancy by UCB-J” value is on record as 73% on SV2A [2] and 87% on SV2A [3]. The “pIC50, binding affinity to human SV2A protein” value at human SV2A protein is 8.2.
On to `[11CH3]c1cnccc1CN1C[C@@H](c2cc(F)c(F)c(F)c2)CC1=O` [[^11C]UCB-J], for which the “intact parent radiotracer in plasma (parent fraction)” value in data set [4] was 47 ± 12%. Also, the “Regional distribution volume (VT)” value on SV2A [1] (baseline scan, amygdala) was determined as 24.1 ± 2.2 mL/cm^−3; at SV2A [1] (baseline scan, brainstem), 20.1 ± 2.8 mL/cm^−3; at SV2A [1] (baseline scan, caudate) it was 40.3 ± 6.1 mL/cm^−3; at SV2A [1] (setting [6]), 11.1 ± 1.6 mL/cm^−3; on SV2A [1] (baseline scan, cerebellum) it was 30.5 ± 3.5 mL/cm^−3; on SV2A [1] (setting [7]) it was 47.3 ± 7.5 mL/cm^−3. Besides, the “Regional distribution volume (VT)” value is recorded as 48.9 ± 7.4 mL/cm^−3 on SV2A [1] (baseline scan, frontal cortex); 24.5 ± 3.1 mL/cm^−3 on SV2A [1] (baseline scan, globus pallidus); 31.3 ± 2.3 mL/cm^−3 on SV2A [1] (baseline scan, hippocampus); 47.7 ± 7.5 mL/cm^−3 on SV2A [1] (baseline scan, insula); 45.7 ± 6.2 mL/cm^−3 at SV2A [1] (setting [8]); 45.1 ± 6.9 mL/cm^−3 on SV2A [1] (setting [9]). Also, the “Regional distribution volume (VT)” value at SV2A [1] (baseline scan, pons) is reported as 19.8 ± 2.7 mL/cm^−3; on SV2A [1] (baseline scan, putamen) it was 40.1 ± 6.8 mL/cm^−3; at SV2A [1] (baseline scan, temporal cortex), 42.8 ± 6.7 mL/cm^−3; at SV2A [1] (baseline scan, thalamus), 36.2 ± 5.2 mL/cm^−3. Also, the “Regional non-displaceable binding potential (BPND)” value is 1.2 ± 0.4 at SV2A [1] (amygdala); 0.8 ± 0.2 on SV2A [1] (brainstem); 2.7 ± 0.7 at SV2A [1] (caudate); 1.8 ± 0.3 on SV2A [1] (cerebellum); 3.3 ± 0.9 on SV2A [1] (cingulate cortex); 3.5 ± 0.9 on SV2A [1] (frontal cortex). The “Regional non-displaceable binding potential (BPND)” value on SV2A [1] (globus pallidus) is 1.2 ± 0.2; on SV2A [1] (hippocampus), 1.9 ± 0.3; at SV2A [1] (insula), 3.3 ± 0.8; at SV2A [1] (nucleus accumbens), 3.2 ± 0.7; at SV2A [1] (occipital cortex), 3.1 ± 0.7; at SV2A [1] (pons), 0.8 ± 0.2. Besides, the results for the “Regional non-displaceable binding potential (BPND)” value at SV2A [1] (putamen), at SV2A [1] (temporal cortex) and on SV2A [1] (thalamus) were 2.6 ± 0.5, 2.9 ± 0.6 and 2.3 ± 0.7, respectively. Moreover, the “BPND values in all brain regions” value at SV2A [1] (baseline scans, all brain regions) is listed as more than 0.75. Besides, the “plasma free fraction (fp)” value in data set [5] amounted to 43 ± 5%.
On to `CC[C@@H](C(N)=O)N1CCCC1=O` [levetiracetam], for which the “displacement of [^18F]UCB-J binding” value at SV2A [1] (levetiracetam 30 mg/kg i.v. at 90 min after radiotracer administration, 180-min scan with 5-[^18F]UCB-J) was “rapid reduction in radiotracer binding”.
